Screening results from PubChem.
CAL PDZ FP-1: untagged CAL PDZ binding inhibitors, primary screen, biochemical, fluorescence polarization, HTS; purified CAL PDZ, TMR-peptide fluorescence polarization, 1 h; inhibition, % at 24.9 µM; 300,000 compounds, 0.92% hits;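 active = mean inhibition of at least 30% with at least half of replicates also reaching 30%; inconclusive = no clear call, values can overlap the other calls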;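 also: 0% = DMSO neutral control and 100% = excess unlabeled competitor peptide PRC23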
CAL PDZ FP-2: CAL PDZ peptide-binding inhibitors, primary screen, biochemical, fluorescence polarization, Cer-tagged CAL PDZ, HTS; 330,000 compounds, 0.02% hits; AID 504414, 2011; Golgi-associated PDZ and coiled-coil motif-containing protein (Homo sapiens), Q9HD26; purified CAL PDZ, TMR-peptide fluorescence polarization, 1 h; inhibition, % at 20 µM;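 active = highest replicate inhibition of at least 40%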;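 also: plate controls were DMSO neutral control wells for no effect and unlabeled competitor peptide control wells for full effect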
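Control set: unlabelled peptide and DMSO controls / Material: purified CerCALP PDZ construct / Timing: 1 h incubation at room temperature before polarization reading / Doses: 20 µM, one dose / Detection: fluorescence polarization (mP)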
SR-BI uptake up: activators of SR-BI mediated DiI-HDL uptake, primary screen, ldlA[mSR-BI] CHO cells, DiI fluorescence; 3 h; 100 = double the neutral-control signal; activation, % at 12.5 µM; 320,000 compounds, 0.096% hits; AID 504775, 2011;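 active = mean replicate activation of at least 60% and every replicate at or above 60%; inconclusive = mean or all-replicate condition met, but not both; inactive = mean below 60% and not all replicates reaching 60%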;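 also: 0% = median plate neutral-control signal and 100% = twice that signal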
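System: CHO ldlA[mSR-BI] cells / Medium: HEPES-buffered (25 mM, pH 7.4) F12 plus 0.5% BSA / Probe or stimulus: labelled HDL, 10 µg/mL / Doses: single compound concentration, delivered by pin transfer / Schedule: 3 h, 37 °C / Measured by: DiI fluorescence, bottom read / Measure: cell-associated DiI fluorescence as measure of HDL uptake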
SR-BI DiI inh: inhibitors of SR-BI mediated HDL lipid uptake, primary screen, ldlA[mSR-BI] cells, fluorescence, single point; 320,000 compounds, 0.96% hits; ldlA[mSR-BI] CHO cells, DiI-HDL uptake fluorescence, 3 h; inhibition, % at 12.5 µM;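 active = mean replicate inhibition of at least 70% and a set share of replicates each scoring 70 or more; inconclusive = meets just one of the two criteria; inactive = fails both criteria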;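 also: 0% = median of neutral control wells and 100% = median of positive control wells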
ATG4B inh: ATG4B protease inhibitors, primary screen, biochemical, fluorescence, uHTS; Cysteine protease ATG4B (Homo sapiens), Q9Y4P1; 340,000 compounds, 0.51% hits; AID 504462, 2011; inhibition, % at 8.33 µM; ATG4B cleavage of LC3-PLA2, NBD-HPC fluorescence, 1 h; in the data active = inhibition above about 40%
Target sequence (Q9Y4P1 whole entry, looked up): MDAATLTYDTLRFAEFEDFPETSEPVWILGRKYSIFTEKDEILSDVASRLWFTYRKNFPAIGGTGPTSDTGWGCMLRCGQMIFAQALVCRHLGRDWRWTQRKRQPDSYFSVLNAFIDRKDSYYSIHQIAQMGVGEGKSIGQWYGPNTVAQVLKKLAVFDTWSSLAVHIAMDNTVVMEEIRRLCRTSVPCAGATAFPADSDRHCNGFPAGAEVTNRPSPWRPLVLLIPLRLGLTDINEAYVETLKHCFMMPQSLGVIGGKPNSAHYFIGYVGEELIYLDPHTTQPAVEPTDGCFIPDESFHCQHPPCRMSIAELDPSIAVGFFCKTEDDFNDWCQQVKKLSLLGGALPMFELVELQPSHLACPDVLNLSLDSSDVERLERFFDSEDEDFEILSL
DiI quencher: counter-screen for SR-BI lipid transfer inhibitors: DiI fluorescence quenchers | shares compounds with SR-BI DiI inh | cell-free DiI-HDL fluorescence quenching, 30 min | AC50, µM (top dose mostly 35 µM), inactives show top-dose activity change, negative = quenching | 470 compounds, 20% hits;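 active = quenching, a falling signal, with AC50 below a set limit tied to the top valid dose, actives reach about 32 µM in these data; inconclusive = no clear call, values can overlap the other calls; inactive = rising signal, and the rest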
Starred values were filed as active, the others as inactive; ? = inconclusive; nt = no result given; ! = not confirmed by another sample. This is a sample that favours compounds with a hit; in the whole collection about 2.3% have one here.

SMILES | CAL PDZ FP-1 | CAL PDZ FP-2 | SR-BI uptake up | SR-BI DiI inh | ATG4B inh | DiI quencher
Cn1c(C(=O)O)cc2cc(Oc3ccccc3)ccc21 | -3 | 0 | 28 | -28 | 2 | nt
Cc1c(C(=O)Nc2cccc(Cl)c2)c2ccccn2c1CCc1ccncc1 | 3 | -1 | -94 | 94* | -8 | 25µM*
CN(C(=O)COC(=O)c1c[nH]c(=O)[nH]c1=O)C1CCCCC1 | -2 | -4 | -79 | 79* | -4 | -1%
CC(=O)Nc1ccc(NC(=O)c2cc([N+](=O)[O-])cc([N+](=O)[O-])c2)cc1 | nt | 1 | -30 | 30 | -4 | nt
N#Cc1cccc(NS(=O)(=O)c2ccccc2Cl)c1 | nt | 0 | 6 | -6 | -11 | nt
CC(=O)c1ccc(OCC(=O)N(CCC2=CCCCC2)c2c(N)n(Cc3ccccc3)c(=O)[nH]c2=O)cc1 | 24 | -1 | 2 | -2 | 10 | nt
CNc1cnn(-c2ccc(C)cc2)c(=O)c1Sc1ccc(C)cc1 | -2 | -3 | -70 | 70* | 6 | 1%
O=S1(=O)CCC(n2nccc2-c2ccccc2)C1 (configuration not stated) | 0 | 0 | 5 | -5 | -9 | nt
COc1ccccc1Nc1nc(-c2cccc([N+](=O)[O-])c2)cs1 | 1 | 1 | -59 | 59 | -9 | nt
COC(=O)c1[nH]c2cc(OC)ccc2c1NC(=O)c1ccc2c(c1)OCO2 | -2 | -1 | -72 | 72* | -5 | 12µM*
Cc1cc(NC(=O)c2cc(-c3ccccc3C)nc3ccccc23)no1 | -1 | 0 | -45 | 45 | 2 | nt
O=C(NNc1c(F)c(F)cc(F)c1F)C1CCN(S(=O)(=O)c2ccccc2F)CC1 | -5 | -1 | -79 | 79* | -14 | -1%
COc1cccc(-c2csc(N3CCN(C(=S)Nc4cccc(C)c4)CC3)n2)c1 | -6 | 0 | -90 | 90* | -3 | -10%
CCC(C)C1/C=C\CC(NC(=O)OCC2c3ccccc3-c3ccccc32)CC(=O)N1Cc1ccccc1 (configuration not stated) | -1 | 0 | -75 | 75* | 22 | -2%
C[C@@H]1COC(=O)[C@H](NC(=O)OCC2c3ccccc3-c3ccccc32)C/C=C\C[C@@H](CC(=O)N[C@@H](CO)Cc2ccccc2)C(=O)N1 | -6 | 0 | -84 | 84* | -7 | -5%
Fc1ccc(C(CNC(=S)NC2CCCCC2)N2CCOCC2)cc1 (configuration not stated) | 1 | -2 | 5 | -5 | 10 | nt
CCCCN1C(=O)N(c2nnc(C(C)(C)C)s2)C(O)C1c1ccc(C)cc1 (configuration not stated) | -1 | 0 | 6 | -6 | -8 | nt
CCOC(=O)C1(CCCc2ccccc2)CCN(C(=O)CCc2cnn(C)c2)CC1 | 0 | -2 | -23 | 23 | -4 | nt
Cc1ccc(NC(=S)c2nc3ccccc3[nH]2)c(C)c1 | -2 | -1 | -62 | 62 | 25 | nt
CCc1ccc(S(=O)(=O)NC2CCCCNC2=O)cc1 (configuration not stated) | 3 | 0 | nt | nt | 11 | nt
Cn1c(SCC(=O)c2ccccc2)nnc1-c1cccs1 | -6 | 0 | nt | nt | -8 | nt
Cc1cc(C)nc(N2CCC(C(=O)N3CCN(c4cc(Cl)ccc4C)CC3)CC2)n1 | -2 | nt | -103 | 102* | 6 | -2%
COc1ccc(Cl)cc1NC(=O)NC1CCCCC1 | -3 | 0 | -19 | 19 | 8 | nt
